In ChEMBL document CHEMBL1144440, “A-ring-substituted estrogen-3-O-sulfamates: potent multitargeted anticancer agents” (J Med Chem, 2005):

Legend:
MCF7 = experiment: Inhibition of the growth of human breast cancer MCF-7 cells done for 96 hr at 37 degree C with compound; conditions: MCF7, 96 h
[1] = Concentration required to inhibit the growth of HOP-6 human lung cancer cells by 50%; type: functional; conditions: Cancer cell lines
Procedure, shortened: (§1)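 NCI 55 human cancer cell line panel screen; GI50 is the concentration giving 50% growth inhibition; compounds tested over 10^-4 to 10^-8 M.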

SF-539 = experiment: Concentration required to inhibit the growth of SF-539 human CNS cancer cells by 50%; type: functional
Procedure, shortened: as §1

SN12C = experiment: Concentration required to inhibit the growth of SN12C human renal cancer cells by 50%; type: functional
Procedure, shortened: as §1

HCT-116 = experiment: Concentration required to inhibit the growth of HCT116 human colon cancer cells by 50%; type: functional
Procedure, shortened: as §1

DU-145 = experiment: Concentration required to inhibit the growth of DU-145 human prostate cancer cells by 50%; type: functional
Procedure, shortened: as §1

OVCAR-3 = experiment: Concentration required to inhibit the growth of OVCAR-3 human ovarian cancer cells by 50%; type: functional
Procedure, shortened: as §1

MDA-MB-435 = experiment: Concentration required to inhibit the growth of MDA-MB-435 human breast cancer cells by 50%; type: functional
Procedure, shortened: as §1

UACC-62 = experiment: Concentration required to inhibit the growth of UACC-62 human melanoma cells by 50%; type: functional
Procedure, shortened: as §1

[2] = Mean graph midpoint (MGM) against a panel of human tumor cell lines; type: functional
Procedure, shortened: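 NCI 55 cell line panel; mean graph midpoint is the mean concentration giving 50% growth inhibition across all cell lines successfully evaluated; tested range 10^-4 to 10^-8 M, so 0.01 µM is the […] possible value.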

Steryl-sulfatase = molecular target: T1, Steryl-sulfatase (Homo sapiens, UniProt P08842); experiment: Inhibitory concentration against steroid sulfatase in placental microsomes; set-up: species or system Placenta
T1 sequence (P08842 whole entry): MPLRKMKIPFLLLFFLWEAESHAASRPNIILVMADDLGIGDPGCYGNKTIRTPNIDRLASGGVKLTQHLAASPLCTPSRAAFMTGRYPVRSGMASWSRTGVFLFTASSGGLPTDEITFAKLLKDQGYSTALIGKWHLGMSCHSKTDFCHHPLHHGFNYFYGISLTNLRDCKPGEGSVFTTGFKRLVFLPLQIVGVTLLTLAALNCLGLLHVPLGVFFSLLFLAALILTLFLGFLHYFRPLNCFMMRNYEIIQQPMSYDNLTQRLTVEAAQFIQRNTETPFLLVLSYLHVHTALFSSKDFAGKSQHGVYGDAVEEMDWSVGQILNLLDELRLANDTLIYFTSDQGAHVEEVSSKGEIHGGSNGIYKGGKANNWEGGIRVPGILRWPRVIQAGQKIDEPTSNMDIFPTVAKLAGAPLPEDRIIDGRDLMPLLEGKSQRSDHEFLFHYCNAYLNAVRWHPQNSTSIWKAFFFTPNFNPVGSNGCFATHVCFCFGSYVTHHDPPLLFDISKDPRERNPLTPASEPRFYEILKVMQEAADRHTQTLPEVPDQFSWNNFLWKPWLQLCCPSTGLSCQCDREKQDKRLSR

Mus musculus = experiment: Reduction of tumor growth in female mice transplanted with xenografts derived from MDA-MB-435 (ER-) human breast cancer cells after 28 days of treatment at 20 mg/kg oral dose; type: functional, organism-based; set-up: dose 20 mg/kg, route oral; conditions: MDA-MB-435, 672 h
Procedure, shortened: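 Oral daily dosing for 28 days. Drug was dissolved in minimal THF, then diluted with propylene glycol. Vehicle controls received THF/propylene glycol. Groups were 12 female mice bearing MDA-MB-435 xenografts, with dosing started at 100-200 mm³. Tumour length and width were measured weekly, volume = l × w²/2, and monitoring continued 28 days after dosing. Growth was compared with controls by Student's t test.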

Structure (SMILES)	GI50 (MCF7)	GI50 (HCT-116)	GI50 (DU-145)	GI50 (OVCAR-3)	GI50 (MDA-MB-435)	GI50 [1]	GI50 (SF-539)	GI50 (SN12C)	MGM [2]	also measured
C[S+]([O-])c1cc2c(cc1O)CC[C@@H]1[C@@H]2CC[C@]2(C)C(=O)CC[C@@H]12 (some centres undefined)	> 10 µM									
C[C@]12CC[C@@H]3c4cc(Br)c(O)cc4CC[C@H]3[C@@H]1CCC2=O	33 µM									
CCSc1cc2c(cc1O)CC[C@@H]1[C@@H]2CC[C@]2(C)[C@@H](O)CC[C@@H]12	23.2 µM	8.5 µM	24 µM	14 µM	2 µM	16 µM	16 µM	18 µM	10 µM	GI50 (UACC-62): 11 µM
CCc1cc2c(cc1OS(N)(=O)=O)CC[C@@H]1[C@@H]2CC[C@]2(C)C(=O)CC[C@@H]12	0.34 µM	< 0.01 µM	< 0.01 µM	< 0.01 µM	< 0.01 µM	< 0.01 µM	< 0.01 µM	< 0.01 µM	0.014 µM	IC50 (Steryl-sulfatase): 1.8 µM; GI50 (UACC-62): < 0.01 µM
COc1cc2c(cc1OS(N)(=O)=O)CC[C@@H]1[C@@H]2CC[C@]2(C)[C@@H](O)CC[C@@H]12										IC50 (Steryl-sulfatase): 0.034 µM; IC50 (Mus musculus): 33 µM
CSc1cc2c(cc1OS(N)(=O)=O)CC[C@@H]1[C@@H]2CC[C@]2(C)C(=O)CC[C@@H]12	0.4 µM	0.088 µM	22 µM	0.012 µM	< 0.01 µM	35 µM	0.045 µM	0.76 µM	0.229 µM	IC50 (Steryl-sulfatase): 0.12 µM; GI50 (UACC-62): 0.052 µM
CSc1cc2c(cc1O)CC[C@@H]1[C@@H]2CC[C@]2(C)C(=O)CC[C@@H]12	33.4 µM	20 µM	85 µM	22 µM	12 µM	27 µM	14 µM	19 µM	20.4 µM	GI50 (UACC-62): 12 µM
CCSc1cc2c(cc1O)CC[C@@H]1[C@@H]2CC[C@]2(C)C(=O)CC[C@@H]12	31.9 µM									
COc1cc2c(cc1OS(N)(=O)=O)CC[C@@H]1[C@@H]2CC[C@]2(C)C(=O)CC[C@@H]12	0.3 µM	0.065 µM	0.32 µM	< 0.01 µM	< 0.01 µM	0.16 µM	0.12 µM	0.6 µM	0.095 µM	IC50 (Steryl-sulfatase): 0.042 µM; GI50 (UACC-62): 0.017 µM
CCSc1cc2c(cc1OS(N)(=O)=O)CC[C@@H]1[C@@H]2CC[C@]2(C)C(=O)CC[C@@H]12	35.2 µM	3.2 µM	13 µM	2.3 µM	2.2 µM	6.9 µM	1.4 µM	11 µM	5.62 µM	GI50 (UACC-62): 5.9 µM
COc1cc2c(cc1O)CC[C@@H]1[C@@H]2CC[C@]2(C)C(=O)CC[C@@H]12	21.3 µM									
COc1cc2c(cc1O)CC[C@@H]1[C@@H]2CC[C@]2(C)[C@@H](O)CC[C@@H]12 [2-METHOXYESTRADIOL]		0.47 µM	1.8 µM	0.21 µM	0.08 µM	0.7 µM	0.32 µM	0.95 µM	1.3 µM	GI50 (UACC-62): 0.36 µM
C[C@]12CC[C@@H]3c4ccc(OS(N)(=O)=O)cc4CC[C@H]3[C@@H]1CCC2=O [EMATE]										IC50 (Steryl-sulfatase): 0.022 µM

More lines, main results first:

GI50 (MCF7)	GI50 (HCT-116)	GI50 (DU-145)	GI50 (OVCAR-3)	GI50 (MDA-MB-435)	Structure (SMILES)	GI50 [1]	GI50 (SF-539)	GI50 (SN12C)	MGM [2]	also measured
0.61 µM					CCOc1cc2c(cc1OS(N)(=O)=O)CC[C@@H]1[C@@H]2CC[C@]2(C)[C@@H](O)CC[C@@H]12					
0.26 µM					Cc1cc2c(cc1OS(N)(=O)=O)CC[C@@H]1[C@@H]2CC[C@]2(C)C(=O)CC[C@@H]12					
57.6 µM					CCc1cc2c(cc1O)CC[C@@H]1[C@@H]2CC[C@]2(C)C(=O)CC[C@@H]12					
38 µM					C[C@]12CC[C@@H]3c4cc(I)c(O)cc4CC[C@H]3[C@@H]1CCC2=O					
3.96 µM					CSc1cc2c(cc1O)CC[C@@H]1[C@@H]2CC[C@]2(C)[C@@H](O)CC[C@@H]12					
> 10 µM					COc1cc2c(cc1OS(=O)(=O)N(C)C)CC[C@@H]1[C@@H]2CC[C@]2(C)C(=O)CC[C@@H]12					
10.5 µM	3.5 µM	11 µM	2.9 µM	1.7 µM	CCc1cc2c(cc1O)CC[C@@H]1[C@@H]2CC[C@]2(C)[C@@H](O)CC[C@@H]12	6.1 µM	3.3 µM	7.3 µM	6.5 µM	
9.04 µM					CCOc1cc2c(cc1O)CC[C@@H]1[C@@H]2CC[C@]2(C)C(=O)CC[C@@H]12					
6.95 µM					C[C@]12CC[C@@H]3c4cc(Br)c(OS(N)(=O)=O)cc4CC[C@H]3[C@@H]1CCC2=O					
1.59 µM					C[C@]12CC[C@@H]3c4cc(I)c(OS(N)(=O)=O)cc4CC[C@H]3[C@@H]1CCC2=O					
168 µM					COc1cc2c(cc1OS(=O)(=O)NC(C)=O)CC[C@@H]1[C@@H]2CC[C@]2(C)C(=O)CC[C@@H]12					
0.07 µM	< 0.01 µM	< 0.01 µM	< 0.01 µM	< 0.01 µM	CCc1cc2c(cc1OS(N)(=O)=O)CC[C@@H]1[C@@H]2CC[C@]2(C)[C@@H](O)CC[C@@H]12	< 0.01 µM	< 0.01 µM	0.04 µM	0.016 µM	IC50 (Steryl-sulfatase): 1 µM; GI50 (UACC-62): < 0.01 µM
4.84 µM					CCOc1cc2c(cc1OS(N)(=O)=O)CC[C@@H]1[C@@H]2CC[C@]2(C)C(=O)CC[C@@H]12					IC50 (Steryl-sulfatase): 0.89 µM
0.43 µM					CSc1cc2c(cc1OS(N)(=O)=O)CC[C@@H]1[C@@H]2CC[C@]2(C)[C@@H](O)CC[C@@H]12					
66 µM					C[C@]12CC[C@@H]3c4cc(S(C)(=O)=O)c(O)cc4CC[C@H]3[C@@H]1CCC2=O					
23.4 µM					CCSc1cc2c(cc1OS(N)(=O)=O)CC[C@@H]1[C@@H]2CC[C@]2(C)[C@@H](O)CC[C@@H]12					
